The text below walks through data of ChEMBL document CHEMBL3286128 (J Med Chem, 2014).

The term IC50 denotes the point on the concentration scale where inhibition reaches its midpoint. A higher IC50 goes with weaker potency in that assay. As a reminder, the CC50 is the concentration that lowers cell viability or growth by half. As usually defined, the EC50 is the concentration at which the effect is half-maximal.

Series [1] has as its target Human immunodeficiency virus type 1 reverse transcriptase (Human immunodeficiency virus 1) (UniProt Q72547). The series can be described thus: Inhibition of HIV-1 reverse transcriptase RNase H activity-mediated -8 cleavage assessed as retention of -17 cleavage at 10 uM by agarose gel electrophoresis.
Series [2] concerns the target T1, Human immunodeficiency virus type 1 integrase (Human immunodeficiency virus 1, UniProt Q7ZJM1).
The subject of series [3] is Human immunodeficiency virus 1. The series can be described thus: Ratio of EC50 for INSTI-resistant HIV-1 harboring integrase R263K mutant infected in human HOS cells to EC50 for HIV-1 harboring integrase wild type integrase infected in human HOS cells. It counts as functional.
A further series deals with HOS. The series can be described thus: Cytotoxicity against human HOS cells assessed as ATP level by luciferase reporter assay. It counts as cell-based. Put shortly:
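HOS cells were exposed to compound and viability was read as ATP level by luciferase reporter. […] SI is CC50 divided by WT-vector EC50.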

For series [4], the system named is Human immunodeficiency virus 1. Nature of the series: Ratio of EC50 for raltegravir-resistant HIV-1 harboring integrase N155H mutant infected in human HOS cells to EC50 for HIV-1 harboring integrase wild type integrase infected in human HOS cells. It counts as functional.
Series [5] in a line: Retention time of the compound by HPLC analysis. It counts as physicochemical. Put shortly: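 Preparative HPLC run as a linear gradient of solvent B over 30 min, starting at 30% B and ending at 70% or 80% B depending on the compound. Retention time was taken at elution.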
The subject of series [6] is Human immunodeficiency virus 1. Nature of the series: Ratio of EC50 for INSTI-resistant HIV-1 harboring integrase G118R mutant infected in human HOS cells to EC50 for HIV-1 harboring integrase wild type integrase infected in human HOS cells. It counts as functional.
In series [7] the test system is Human immunodeficiency virus 1. Nature of the series: Antiviral activity against raltegravir-resistant HIV-1 harboring integrase G140S/Q148H double mutant infected in human HOS cells pretreated with compound for 3 hrs by single-round HIV-1 infectivity assay. The format is functional, organism-based. The conditions noted are these: Human immunodeficiency virus 1, HOS.

In series [8] the test system is Human immunodeficiency virus 1. Nature of the series: Antiviral activity against HIV-1 harboring wild type integrase infected in human HOS cells pretreated with compound for 3 hrs by single-round HIV-1 infectivity assay in presence of 10% fetal bovine serum. The conditions noted are these: Human immunodeficiency virus 1, HOS. The format is functional, organism-based. Summed up: (§1)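 VSV-g-pseudotyped single-round HIV-1 luciferase vector (WT or mutant IN) made in 293T cells by calcium phosphate transfection, supernatant harvested at 48 h. HOS cells were seeded the day before, then pretreated with compound, 11 serial dilutions from 10 μM to 0.0005 μM, at 37 °C for 3 h. Virus was added and cells kept 48 h at 37 °C. Luciferase was read and normalised to infectivity without compound.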

The subject of series [9] is Human immunodeficiency virus 1. The series can be described thus: Ratio of EC50 for raltegravir-resistant HIV-1 harboring integrase Y143R mutant infected in human HOS cells to EC50 for HIV-1 harboring integrase wild type integrase infected in human HOS cells. The format is functional.
Series [10] addresses T1, Human immunodeficiency virus type 1 integrase. The series can be described thus: Inhibition of strand transfer activity of HIV-1 integrase using [gamma-32P]-labeled DNA as substrate. Put shortly:
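Gel-based assay with radiolabelled oligonucleotide substrate and Mg2+ cofactor, measuring strand transfer by recombinant HIV-1 integrase. IC50 determined.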

Series [11] has as its system Human immunodeficiency virus 1. The series can be described thus: Antiviral activity against HIV-1 harboring wild type integrase infected in human HOS cells pretreated with compound for 3 hrs by single-round HIV-1 infectivity assay. The format is functional, organism-based. As to conditions: Human immunodeficiency virus 1, HOS.
In series [12] the test system is Human immunodeficiency virus 1. Nature of the series: Ratio of EC50 for raltegravir-resistant HIV-1 harboring integrase G140S/Q148H double mutant infected in human HOS cells to EC50 for HIV-1 harboring integrase wild type integrase infected in human HOS cells. It counts as functional.
The subject of series [13] is Human immunodeficiency virus 1. The series can be described thus: Antiviral activity against INSTI-resistant HIV-1 harboring integrase G118R mutant infected in human HOS cells pretreated with compound for 3 hrs by single-round HIV-1 infectivity assay. The format is functional, organism-based. The conditions noted are these: Human immunodeficiency virus 1, HOS. Summed up: as §1

The subject of series [14] is Human immunodeficiency virus 1. Nature of the series: Antiviral activity against HIV-1 harboring wild type integrase infected in human HOS cells pretreated with compound for 3 hrs by single-round HIV-1 infectivity assay in presence of 5% fetal bovine serum. It counts as functional, organism-based. The conditions noted are these: Human immunodeficiency virus 1, HOS. Put shortly:
as §1

Series [15] deals with Human immunodeficiency virus type 1 reverse transcriptase (Human immunodeficiency virus 1) (UniProt Q72547). The series can be described thus: Inhibition of HIV-1 DNA-dependent DNA polymerase activity of reverse transcriptase after 60 mins by agarose gel electrophoresis.
For series [16], the system named is Human immunodeficiency virus 1. Nature of the series: Antiviral activity against INSTI-resistant HIV-1 harboring integrase R263K mutant infected in human HOS cells pretreated with compound for 3 hrs by single-round HIV-1 infectivity assay. The format is functional, organism-based. The conditions noted are these: Human immunodeficiency virus 1, HOS. Put shortly:
as §1

Series [17] in a line: Selectivity index, ratio of CC50 for human HOS cells to EC50 for HIV-1 harboring wild type integrase infected in human HOS cells. The format is toxicity, cell-based. As to conditions: read-out: Ratio CC50/EC50. Summed up:
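HOS cells were exposed to compound and viability was read as ATP level by luciferase reporter. SI is CC50 divided by WT-vector EC50.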

Series [18] has as its system Human immunodeficiency virus 1. Nature of the series: Antiviral activity against HIV-1 harboring wild type integrase infected in human HOS cells pretreated with compound for 3 hrs by single-round HIV-1 infectivity assay in presence of 15% fetal bovine serum. It counts as functional, organism-based. As to conditions: Human immunodeficiency virus 1, HOS. Summed up:
as §1

Series [19] has as its system Human immunodeficiency virus 1. Nature of the series: Antiviral activity against raltegravir-resistant HIV-1 harboring integrase N155H mutant infected in human HOS cells pretreated with compound for 3 hrs by single-round HIV-1 infectivity assay. The format is functional, organism-based. As to conditions: Human immunodeficiency virus 1, HOS.
The test system of series [20] is Human immunodeficiency virus 1. The series can be described thus: Antiviral activity against raltegravir-resistant HIV-1 harboring integrase Y143R mutant infected in human HOS cells pretreated with compound for 3 hrs by single-round HIV-1 infectivity assay. The conditions noted are these: Human immunodeficiency virus 1, HOS. The format is functional, organism-based.

For series [21], the target named is Human immunodeficiency virus type 1 reverse transcriptase (Human immunodeficiency virus 1) (UniProt Q72547). Nature of the series: Inhibition of HIV-1 reverse transcriptase RNase H activity-mediated -8 cleavage assessed as retention of -17 cleavage after 10 to 15 mins by agarose gel electrophoresis.
The target is the same in series [22]. Nature of the series: Inhibition of HIV-1 RNase H activity of reverse transcriptase assessed as full length RNA level at 10 uM by agarose gel electrophoresis.

The structures appear in SMILES notation. Active and inactive are the calls of the source. The calls are words filed in the database; no cut-off is given here.

T1 sequence (Q7ZJM1 whole entry): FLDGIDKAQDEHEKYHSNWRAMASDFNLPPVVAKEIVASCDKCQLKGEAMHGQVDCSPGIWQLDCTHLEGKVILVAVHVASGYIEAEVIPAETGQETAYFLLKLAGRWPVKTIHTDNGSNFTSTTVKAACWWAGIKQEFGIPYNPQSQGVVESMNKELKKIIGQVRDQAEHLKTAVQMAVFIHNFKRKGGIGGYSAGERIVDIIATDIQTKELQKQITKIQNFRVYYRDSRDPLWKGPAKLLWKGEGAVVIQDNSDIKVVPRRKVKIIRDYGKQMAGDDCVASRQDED

For `CC(=O)OCCNc1c(C(=O)NCc2ccc(F)cc2F)c(=O)n(O)c2ncccc12`, the inhibition entry in series [1] and in series [15] was “Active” each time. Moreover, the IC50 is 5300 nM in [2] and 27 nM in series [10]. Besides, the “Ratio EC50” value in [3] is 4; in series [4], 0.69; in series [6], 10; in series [9], 1; in series [12] it was 8. Also, the CC50 in the series on HOS was greater than 250000 nM. This molecule also registered a Retention_time in series [5] of 23.6 min. Further, the EC50 came to 35 nM in series [7]; 4.5 nM in series [8]; 4.5 nM in series [11]; 44 nM in series [13]; 4.5 nM in series [14]; 16 nM in [16]. Also, the EC50 in series [18] was 4.5 nM; in series [19] it was 3.1 nM; in [20], 4.8 nM. Further, the selectivity ratio in series [17] was greater than 55600.
`COC(=O)CNc1c(C(=O)NCc2ccc(F)cc2F)c(=O)n(O)c2ncccc12`: the IC50 in series [2] was 710 nM; in series [10], 21 nM. For the same molecule, the “Ratio EC50” value in series [3] is given as 7; in series [4] it was 5; in series [6], 11; in series [9], 1; in [12], 9. In addition, in the series with HOS, the CC50 was greater than 250000 nM. In addition, the inhibition entry in series [21] and in series [15] was “Active” each time. The Retention_time in series [5] came to 28.4 min. Moreover, the EC50 stood at 36 nM in [7]; 3 nM in series [8]; 3.8 nM in series [11]; 41 nM in series [13]; 3.8 nM in [14]; 26 nM in series [16]. The EC50 in series [18] stood at 3 nM; in [19] it was 19 nM; in series [20] it was 4.6 nM. Also, in series [22], the inhibition entry is “inactive”. In [17], the selectivity ratio was greater than 65800.
For the molecule `Nc1c(C(=O)NCc2ccc(F)cc2F)c(=O)n(O)c2ncccc12`, the inhibition result in series [1] and in series [15] was “Active” in each case. The CC50 in the series with HOS is greater than 250000 nM. Moreover, the Retention_time in series [5] came to 19.5 min. Further, the EC50 in series [8] is 1.1 nM; in series [11] it was 1.1 nM; in series [13] it was 16 nM; in [14], 1.1 nM; in [16], 6.4 nM; in series [18] it was 1.1 nM.
Turning to `O=C(NCc1ccc(F)cc1F)c1c(NCCO)c2cccnc2n(O)c1=O`, the IC50 in series [2] worked out at 550 nM; in series [10], 10 nM. Besides, the “Ratio EC50” value in series [3] is listed as 5; in series [4], 5; in series [6], 5; in series [9], 0.88; in series [12], 8. The CC50 with HOS is 24000 nM. The Retention_time in series [5] amounted to 21.6 min. Also, the EC50 in series [7] came out at 43 nM; in series [11], 5.2 nM; in series [13], 27 nM; in [16], 26 nM; in series [19] it was 25 nM; in series [20], 4.6 nM. The selectivity ratio in series [17] turned out to be 4620.
